Laboratory results: ChEMBL document CHEMBL1938331, “Discovery of novel and potent CRTH2 antagonists” (Bioorg Med Chem Lett, 2012)

Key:
[1] = Clearance in guinea pig liver microsomes; type: ADME, Cavia porcellus, Microsome; details: read-out: CLH
[2] = AUC in Hartley guinea pig at 10 mg/kg, po; type: ADME, organism-based, Cavia porcellus; parameters: dose 10 mg/kg, route oral; details: plasma
Procedure, shortened: (§1)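 Guinea pigs fasted overnight, given 10 mg/kg orally as a 10 mg/mL suspension in 0.5% methylcellulose in water; plasma Cmax and AUC determined.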

[3] = Cmax in Hartley guinea pig at 10 mg/kg, po; type: ADME, organism-based, Cavia porcellus; parameters: dose 10 mg/kg, route oral; details: in vivo; procedure, shortened: as §1
[4] = molecular target: T1, Prostaglandin D2 receptor (Homo sapiens, UniProt Q13258); assay: Displacement of [3H]PGD2 from human DP1 receptor expressed in HEK293 cells after 2 hrs by scintillation counting; type: cell-based
T1 sequence (Q13258 whole entry): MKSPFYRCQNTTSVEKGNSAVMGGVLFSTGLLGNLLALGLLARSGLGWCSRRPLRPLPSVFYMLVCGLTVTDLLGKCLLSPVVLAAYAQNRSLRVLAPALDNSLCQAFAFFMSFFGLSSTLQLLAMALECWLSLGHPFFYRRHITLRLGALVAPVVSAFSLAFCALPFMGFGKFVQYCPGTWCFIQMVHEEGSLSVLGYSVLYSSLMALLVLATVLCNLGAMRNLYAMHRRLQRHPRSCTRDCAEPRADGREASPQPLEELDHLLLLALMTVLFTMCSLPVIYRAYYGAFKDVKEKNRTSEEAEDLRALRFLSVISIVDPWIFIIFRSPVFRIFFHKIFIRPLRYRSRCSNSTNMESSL
Procedure, shortened: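 Disrupted HEK293 cells stably expressing human DP1 (10 µg protein/well) in 10 mM BES, 1 mM EDTA, 10 mM MnCl2, pH 7.0, incubated with [3H]PGD2 and increasing compound concentrations 2 h at 4 °C; glass-filter harvest and scintillation counting of retained radioactivity.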

[5] = molecular target: T2, Chemoattractant receptor-homologous molecule expressed on Th2 cells (Cavia porcellus, UniProt Q56D28); assay: Displacement of [3H]PGD2 from guinea pig CRTH2 receptor expressed in HEK293 cells after 2 hrs by scintillation counting; type: cell-based
T2 sequence (Q56D28 whole entry): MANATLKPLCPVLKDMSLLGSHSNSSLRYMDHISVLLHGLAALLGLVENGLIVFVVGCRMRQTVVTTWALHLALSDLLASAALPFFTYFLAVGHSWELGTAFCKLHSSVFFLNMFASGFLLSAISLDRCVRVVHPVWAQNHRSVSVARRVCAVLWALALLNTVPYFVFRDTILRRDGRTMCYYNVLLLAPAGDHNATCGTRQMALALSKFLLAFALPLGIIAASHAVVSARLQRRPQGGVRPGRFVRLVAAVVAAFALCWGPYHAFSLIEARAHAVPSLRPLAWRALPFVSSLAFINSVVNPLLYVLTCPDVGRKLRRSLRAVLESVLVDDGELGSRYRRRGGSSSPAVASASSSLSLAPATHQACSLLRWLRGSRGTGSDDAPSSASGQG
Procedure, shortened: (§2)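 Disrupted HEK293 cells stably transfected with human or guinea pig CRTH2 (10 µg protein/well human; 20 µg protein/well guinea pig) in 10 mM BES, 1 mM EDTA, 10 mM MnCl2, pH 7.0, incubated with [3H]PGD2 and rising compound levels 2 h at 4 °C; filtered, scintillation counted; nonspecific binding with 10 µM DK-PGD2; IC50 for 50% binding loss; mean of ≥2 experiments.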

[6] = molecular target: T3, Prostaglandin D2 receptor 2 (Homo sapiens, UniProt Q9Y5Y4); assay: Displacement of [3H]PGD2 from human CRTH2 receptor expressed in HEK293 cells after 2 hrs by scintillation counting; type: cell-based; procedure, shortened: as §2
T3 sequence (Q9Y5Y4 whole entry): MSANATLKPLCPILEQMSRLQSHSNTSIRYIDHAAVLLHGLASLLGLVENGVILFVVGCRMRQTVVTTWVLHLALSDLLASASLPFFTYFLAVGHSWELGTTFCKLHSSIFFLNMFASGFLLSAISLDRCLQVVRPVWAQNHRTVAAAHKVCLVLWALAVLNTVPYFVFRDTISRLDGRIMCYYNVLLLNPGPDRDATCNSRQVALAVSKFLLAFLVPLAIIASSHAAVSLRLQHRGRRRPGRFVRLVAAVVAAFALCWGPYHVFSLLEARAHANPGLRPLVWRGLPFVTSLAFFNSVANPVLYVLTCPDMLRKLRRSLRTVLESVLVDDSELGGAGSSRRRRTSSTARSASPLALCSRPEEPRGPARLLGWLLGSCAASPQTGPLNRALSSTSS

SMILES | CLint scaled [1] [mL/min/kg] | AUC [2] [ng·h/mL] | Cmax [3] [ng/mL] | IC50 [4] [nM] | IC50 [5] [nM] | IC50 [6] [nM]
O=C(O)COc1cccc(CCCn2cc(C(c3ccccc3)c3ccccc3)ccc2=O)c1 | 120 | 5950 | 840 | > 1000 | 256 | 
O=C(O)COc1cccc(CCCn2nc(C(c3ccccc3)c3ccccc3)ccc2=O)c1 |  | 2400 | 730 |  | 147 | 18
O=C(O)COc1cccc(CCCn2cc(C(c3ccc(F)cc3)c3ccc(F)cc3)ccc2=O)c1 |  |  |  |  | 359 | 11
O=C(O)COc1cccc(CCCn2cc(C(c3ccc(Cl)cc3)c3ccc(Cl)cc3)ccc2=O)c1 |  |  |  |  | > 1000 | 9.2
Cc1ccc(C(c2ccc(C)cc2)c2ccc(=O)n(CCCc3cccc(OCC(=O)O)c3)c2)cc1 |  |  |  |  | 772 | 6.2
COc1ccc(C(c2ccc(OC)cc2)c2ccc(=O)n(CCCc3cccc(OCC(=O)O)c3)c2)cc1 |  |  |  |  | 211 | 5.8
O=C(O)COc1cccc(OCCn2cc(C(c3ccccc3)c3ccccc3)ccc2=O)c1 |  |  |  |  | 797 | 99
CC(Oc1cccc(CCCn2cc(C(c3ccccc3)c3ccccc3)ccc2=O)c1)C(=O)O (stereo not given) |  |  |  |  | 128 | 17
CCC(Oc1cccc(CCCn2cc(C(c3ccccc3)c3ccccc3)ccc2=O)c1)C(=O)O (stereo not given) |  |  |  |  | 990 | 502
CC(C)(Oc1cccc(CCCn2cc(C(c3ccccc3)c3ccccc3)ccc2=O)c1)C(=O)O |  |  |  |  | > 1000 | 
O=C(O)CCCOc1cccc(CCCn2cc(C(c3ccccc3)c3ccccc3)ccc2=O)c1 |  | 1020 | 500 |  | 99 | 11
O=C(O)CCCOc1cccc(CCCn2nc(C(c3ccccc3)c3ccccc3)ccc2=O)c1 |  | 4850 | 2860 | 5200 | 52 | 13
O=C(O)COc1cccc(CCCN(CCC(c2ccccc2)c2ccccc2)C(=O)c2ccccc2)c1 |  |  |  |  | 18 | 9.7
COc1ccc(C(=O)N(CCCc2cccc(OCC(=O)O)c2)CCC(c2ccccc2)c2ccccc2)cc1 | 766 | 270 | 40 |  | 17 | 5.5
